ChEMBL document CHEMBL1122387, “Synthesis and biological evaluation of sparsomycin analogues” (1983)

Key:
[1] = Percent inhibition of [123I]UdR incorporation in the DNA synthesis assay in bone marrow cells at a concentration of 10 e-3 M; format: functional; conditions: Mus musculus, Bone element; in the assay text read “[125I]UdR” for “[123I]UdR”
Procedure, shortened: (§1)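 DNA synthesis over 2 h at 37 °C, 5% CO2, on a rocker. Wells hold 6×10^5 cells (3×10^6 cells/mL): femoral marrow from male CD-1 mice, or P388 ascites cells kept by ip passage in DBA/2 mice. Medium is αMEM. Label is 0.1 μCi 125IUdR in 2×10^-5 M FUdR. Cells are harvested and gamma-counted. % inhibition versus control cpm, six replicate wells; ara-C serves as control.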

[2] = Percent inhibition of [75Se]- selenomethionine incorporation in the protein synthesis assay in bone marrow cell lines at a concentration of 10 E-3; format: functional, Mus musculus
Procedure, shortened: (§2)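 Protein synthesis in 6×10^5 cells per well (3×10^6 cells/mL), from CD-1 mouse femoral marrow or ip-passaged DBA/2 P388 cells. Medium is Spinner's (10% heat-inactivated FCS for P388). 0.2 μCi L-[75Se]selenomethionine is added with compound, 2 h at 37 °C, 5% CO2, rocked. Cells are harvested and gamma-counted. % inhibition versus control cpm (ethanol controls where used), six replicate wells; puromycin or sparsomycin serves as control.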

P388 [3] = experiment: Percent inhibition of [123I]UdR incorporation in the DNA synthesis assay in P388 cell lines at a concentration of 10 E-3 M; format: functional; conditions: Mus musculus, in the assay text read “[125I]UdR” for “[123I]UdR”; procedure, shortened: as §1
P388 [4] = experiment: Percent inhibition of [75Se]- selenomethionine incorporation in the protein synthesis assay in P388 cell lines at a concentration of 10 E-3 M; format: functional; conditions: Mus musculus; procedure, shortened: as §2
P815 [5] = experiment: Percent inhibition of [75Se]- selenomethionine incorporation in the protein synthesis assay in P815 cell lines at a concentration of 10 E-3 M; format: functional; conditions: Mus musculus
Procedure, shortened: (§3)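 P815 mastocytoma cells are cultured in complete DMEM and plated at 6×10^5 cells per well in CDMEM. 0.2 μCi L-[75Se]selenomethionine is added with compound, 2 h at 37 °C, 5% CO2, on a rocker. Cells are harvested and gamma-counted. % inhibition is taken versus control cpm (ethanol controls where used), four replicate wells.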

Osteoclast-like = experiment: Percent inhibition of [75Se]- selenomethionine incorporation in the protein synthesis assay in bone marrow cell lines at a concentration of 10 E-4; format: functional, Mus musculus; procedure, shortened: as §2
P388 [6] = experiment: Percent inhibition of [75Se]- selenomethionine incorporation in the protein synthesis assay in P388 cell lines at a concentration of 10 E-4 M; format: functional; conditions: Mus musculus; procedure, shortened: as §2
P815 [7] = experiment: Percent inhibition of [75Se]- selenomethionine incorporation in the protein synthesis assay in P815 cell lines at a concentration of 10 E-4 M; format: functional; conditions: Mus musculus; procedure, shortened: as §3

SMILES | inhibition at 1000 µM [1] | Inhibition [2] | inhibition at 1000 µM (P388 [3]) | inhibition at 1000 µM (P388 [4]) | inhibition at 1000 µM (P815 [5]) | Inhibition (Osteoclast-like) | inhibition at 100 µM (P388 [6]) | inhibition at 100 µM (P815 [7])
Cc1nc(O)nc(O)c1/C=C/C(=O)NCCc1ccccc1 | 0% | 34% | 9% | 1% | 2% |  |  | 
Cc1nc(O)nc(O)c1/C=C/C(=O)NC(CO)Cc1ccc(Br)cc1 (stereo unspecified) | 15% | 64% | 34% | 44% | 94% |  |  | 
Cc1nc(O)nc(O)c1/C=C/C(=O)NCCc1ccc(Br)cc1 | 0% | 42% | 17% | 27% | 89% |  |  | 
Cc1nc(O)nc(O)c1/C=C/C(=O)NCCC(=O)NCc1ccc(Br)cc1 |  | 29% |  | 23% | 69% |  |  | 
COc1ccc(C[C@H](N)C(=O)N[C@H]2[C@@H](O)[C@H](n3cnc4c(N(C)C)ncnc43)O[C@@H]2CO)cc1 [PUROMYCIN] |  | 61% |  | 64% | 98% |  |  | 
Cc1ccc(CCNC(=O)/C=C/c2c(C)nc(O)nc2O)cc1 | 0% | 35% | 0% | 0% | 11% |  |  | 
COc1ccc(CC(CO)NC(=O)/C=C/c2c(C)nc(O)nc2O)cc1 (stereo unspecified) |  |  |  |  |  | 0% | 0% | 0%
Cc1ccc(CC(CO)NC(=O)/C=C/c2c(C)nc(O)nc2O)cc1 (stereo unspecified) | 0% | 40% | 0% | 4% | 65% |  |  | 
COc1ccc(CCNC(=O)/C=C/c2c(C)nc(O)nc2O)cc1 | 0% | 44% | 2% | 0% | 0% |  |  | 
Cc1nc(O)nc(O)c1/C=C/C(=O)NC(CO)Cc1ccccc1 (stereo unspecified) | 0% | 34% | 5% | 6% | 52% |  |  | 
Nc1ccn([C@@H]2O[C@H](CO)[C@@H](O)[C@@H]2O)c(=O)n1 [CYTARABINE] | 99% |  | 99% |  |  |  |  | 
COc1ccc(CNC(=O)CCNC(=O)/C=C/c2c(C)nc(O)nc2O)cc1 |  | 11% |  | 1% | 0% |  |  | 
CSC[S@@+]([O-])CC(CO)NC(=O)/C=C/c1c(C)[nH]c(=O)[nH]c1=O (stereo partly specified) [SPARSOMYCIN] |  | 29% |  | 48% |  |  |  | 
